Measured values: paper PMC5343109 (Acta Pharmaceutica Sinica. B, 2016)
Where “and” joins values, the source holds several entries; their conditions need not be identical. Identical values can stand only once. Marks after values point to notes of the source that are not given here.

Assays:
[1] = DPPH free radical scavenging antioxidant assay; conditions: 517 nm, 1 mmol/L concentration
[2] = tested on: gastric mucosal tissue; assay: lipid peroxidation in the gastric mucosa; assay type: in vivo; conditions: rats, mean±SEM
[3] = molecular target: p38α MAPK (Homo sapiens, UniProt Q16539); assay: p38α MAPK assay; assay type: biochemical
[4] = tested on: carrageenan-induced rat paw edema; assay: carrageenan-induced rat paw edema anti-inflammatory activity; assay type: in vivo, albino rats of Wistar strain; conditions: for inhibition in vivo at 10 mg/kg: Rattus norvegicus, po, 4 h, read-out: Inhibition (anti-inflammatory activity), rat, oral dose 10 mg/kg body weight, after 4h; for Inhibition (anti-inflammatory activity) / Increase in paw edema / Activity relative to diclofenac sodium: rat; for Inhibition (anti-inflammatory activity) / Increase in paw edema: oral dose 10 mg/kg body weight; for Inhibition (anti-inflammatory activity): after 4h, 10 mg/kg; for Increase in paw edema: mean±SEM, n=6; for Activity relative to diclofenac sodium: oral dose 10 mg/kg, diclofenac sodium = 100
Method in brief: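 Wistar rats of either sex, 180–200 g, kept at 25 ± 2 °C, 50 ± 5% relative humidity and a 12 h light/dark cycle, with free food and water until testing. Paw edema after carrageenan was measured by digital plethysmometer. Six animals per group. Groups were compared by Student's t-test, with P < 0.05 taken as significant.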

[5] = tested on: gastric mucosa (ulcerogenic potential); assay: ulcerogenic test; assay type: in vivo; conditions: rats, oral dose of 30 mg/kg, mean±SEM, n=6
[6] = tested on: TNF-α; assay: LPS-induced TNF-α production inhibition in mice; assay type: in vivo, mice (BALB/c); conditions: for TNF-α inhibition: LPS-induced TNF-α production in mice, plasma ELISA, mean±SEM, n=6; for ID50: LPS-induced TNF-α release in mice

Chain of p38α MAPK (Q16539 whole entry): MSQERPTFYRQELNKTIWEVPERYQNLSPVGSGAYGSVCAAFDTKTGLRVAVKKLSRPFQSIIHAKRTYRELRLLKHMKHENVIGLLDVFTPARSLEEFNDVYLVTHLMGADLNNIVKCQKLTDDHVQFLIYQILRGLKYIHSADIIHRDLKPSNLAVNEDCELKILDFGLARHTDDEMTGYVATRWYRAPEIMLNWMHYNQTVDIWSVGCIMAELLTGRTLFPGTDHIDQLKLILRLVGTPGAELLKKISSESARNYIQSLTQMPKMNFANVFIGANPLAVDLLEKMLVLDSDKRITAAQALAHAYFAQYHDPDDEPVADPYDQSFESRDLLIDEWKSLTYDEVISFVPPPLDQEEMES

SMILES	Lipid peroxidation ([2]; n=6)	IC50 [3] [nM]	Lipid peroxidation ([2]; n=6, listed as diclofenac sodium) [nmol MDA/100 mg tissue]	percentage antioxidant activity [1]	inhibition in vivo at 10 mg/kg [4] [%]	Inhibition (anti-inflammatory activity) [4]	Increase in paw edema [4] [mL]	Activity relative to diclofenac sodium [4]	Severity index [5]	TNF-α inhibition [6]	ID50 [6]
COc1ccc(O)c(C(C)(C)C)c1 [BHA, butylated hydroxy anisole, reference compound]				71.53%							
NC(=O)Nc1ccc(-c2cc(-c3ccc(OCc4ccccc4)cc3)n(-c3ccccc3Cl)n2)cc1 [Compound 3a, 1-[4-[5-(4-(Benzyloxy)phenyl)-1-(2-chlorophenyl)-1H-pyrazol-3-yl]phenyl]urea]	5.47±0.44 ^b nmol MDA/100 mg tissue	39 ± 40			76.2	76.19 ^b %	0.40 ± 0.08	93.23	0.67±0.25 ^b	60.87±2.65 ^b %	19.98 mg/kg
NC(=O)Nc1ccc(-c2cc(-c3ccc(OCc4ccccc4)cc3)n(-c3cccc(Cl)c3)n2)cc1 [Compound 3b, 1-[4-[5-(4-(Benzyloxy)phenyl)-1-(3-chlorophenyl)-1H-pyrazol-3-yl]phenyl]urea]	5.19±0.48 ^b nmol MDA/100 mg tissue				78.1	78.06 ^b %	0.37 ± 0.20	95.52		62.45±0.07 ^b %	11.32 mg/kg and 11.32 ^b mg/kg
NC(=O)Nc1ccc(-c2cc(-c3ccc(OCc4ccccc4)cc3)n(-c3ccc(Cl)cc3)n2)cc1 [Compound 3c, 1-[4-[5-(4-(Benzyloxy)phenyl)-1-(4-chlorophenyl)-1H-pyrazol-3-yl]phenyl]urea]	5.12±0.55 ^b nmol MDA/100 mg tissue			75.06%	80.9	80.93 ^b %	0.32 ± 0.06	99.03		62.56±0.24%	9.67 mg/kg and 9.67 ^b mg/kg
NC(=O)Nc1ccc(-c2cc(-c3ccc(OCc4ccccc4)cc3)n(-c3ccc(Cl)c(Cl)c3)n2)cc1 [Compound 3d, 1-[4-[5-(4-(Benzyloxy)phenyl)-1-(3,4-dichlorophenyl)-1H-pyrazol-3-yl]phenyl]urea]		79			62.2		0.64 ± 0.05	76.17	1.08±0.37 ^b	52.60±2.16%	
NC(=O)Nc1ccc(-c2cc(-c3ccc(OCc4ccccc4)cc3)n(-c3ccc(F)cc3)n2)cc1 [Compound 3e, 1-[4-[5-(4-(benzyloxy)phenyl)-1-(4-fluorophenyl)-1H-pyrazol-3-yl]phenyl]urea]	6.08±0.15 nmol MDA/100 mg tissue	48 ± 10			72.3		0.47 ± 0.16	88.50	0.83±0.22	57.34±3.05%	
NC(=O)Nc1ccc(-c2cc(-c3ccc(OCc4ccccc4)cc3)n(-c3ccc(F)c(Cl)c3)n2)cc1 [Compound 3f, 1-[4-[5-(4-(Benzyloxy)phenyl)-1-(3-chloro-4-fluorophenyl)-1H-pyrazol-3-yl]phenyl] urea]		110 ± 170									
NC(=O)Nc1ccc(-c2cc(-c3ccc(OCc4ccccc4)cc3)n(-c3ccc(Br)cc3)n2)cc1 [Compound 3g, 1-[4-[5-(4-(Benzyloxy)phenyl)-1-(4-bromophenyl)-1H-pyrazol-3-yl]phenyl]urea]	6.02±0.17 ^a nmol MDA/100 mg tissue				74	74.01 ^b %	0.44 ± 0.06	90.56	0.75±0.27	58.13±0.28%	
NC(=O)Nc1ccc(-c2cc(-c3ccc(OCc4ccccc4)cc3)n(-c3ccc([N+](=O)[O-])cc3)n2)cc1 [Compound 3h, 1-[4-[5-(4-(Benzyloxy)phenyl)-1-(4-nitrophenyl)-1H-pyrazol-3-yl]phenyl]urea]		67			68.4		0.53 ± 0.12	83.67	0.91±0.20	52.76±2.08%	
NC(=O)Nc1ccc(-c2cc(-c3ccc(OCc4ccccc4)cc3)n(-c3ccc([N+](=O)[O-])cc3[N+](=O)[O-])n2)cc1 [Compound 3i, 1-[4-[5-(4-(Benzyloxy)phenyl)-1-(2,4-dinitrophenyl)-1H-pyrazol-3-yl]phenyl]urea]		112 ± 40									
C[S+]([O-])c1ccc(-c2nc(-c3ccncc3)c(-c3ccc(F)cc3)[nH]2)cc1 (stereo not shown) [SB 203580, reference compound]										52.11±1.08 ^b %	28.40 mg/kg and 28.40 ^b mg/kg

More lines, main results first:

Lipid peroxidation ([2]; n=6)	IC50 [3] [nM]	Lipid peroxidation ([2]; n=6, listed as diclofenac sodium) [nmol MDA/100 mg tissue]	SMILES	percentage antioxidant activity [1]	inhibition in vivo at 10 mg/kg [4] [%]	Inhibition (anti-inflammatory activity) [4]	Increase in paw edema [4] [mL]	Activity relative to diclofenac sodium [4]	Severity index [5]	TNF-α inhibition [6]	ID50 [6]
	123		Cc1ccccc1-n1nc(-c2ccc(NC(N)=O)cc2)cc1-c1ccc(OCc2ccccc2)cc1 [Compound 3j, 1-[4-[5-(4-(Benzyloxy)phenyl)-1-(2-methylphenyl)-1H-pyrazol-3-yl]phenyl]urea]	did not exhibit any significant antioxidant activity							
	210 ± 110		Cc1cccc(-n2nc(-c3ccc(NC(N)=O)cc3)cc2-c2ccc(OCc3ccccc3)cc2)c1 [Compound 3k, 1-[4-[5-(4-(Benzyloxy)phenyl)-1-(3-methylphenyl)-1H-pyrazol-3-yl]phenyl]urea]								
	169 ± 70		Cc1ccc(-n2nc(-c3ccc(NC(N)=O)cc3)cc2-c2ccc(OCc3ccccc3)cc2)cc1 [Compound 3l, 1-[4-[5-(4-(Benzyloxy)phenyl)-1-(4-methylphenyl)-1H-pyrazol-3-yl]phenyl]urea]								
	270		Cc1cccc(C)c1-n1nc(-c2ccc(NC(N)=O)cc2)cc1-c1ccc(OCc2ccccc2)cc1 [Compound 3m, 1-[4-[5-(4-(Benzyloxy)phenyl)-1-(2,6-dimethylphenyl)-1H-pyrazol-3-yl]phenyl]urea]								
	206 ± 370		COc1ccccc1-n1nc(-c2ccc(NC(N)=O)cc2)cc1-c1ccc(OCc2ccccc2)cc1 [Compound 3n, 1-[4-[5-(4-(Benzyloxy)phenyl)-1-(2-methoxyphenyl)-1H-pyrazol-3-yl]phenyl]urea]	did not exhibit any significant antioxidant activity							
	170		COc1ccc(-n2nc(-c3ccc(NC(N)=O)cc3)cc2-c2ccc(OCc3ccccc3)cc2)cc1 [Compound 3o, 1-[4-[5-(4-(Benzyloxy)phenyl)-1-(4-methoxyphenyl)-1H-pyrazol-3-yl]phenyl]urea]	did not exhibit any significant antioxidant activity							
6.52±0.42 nmol MDA/100 mg tissue		6.52 ± 0.42	O=C(O)Cc1ccccc1Nc1c(Cl)cccc1Cl [Diclofenac sodium, diclofenac sodium, reference compound]		81.6		0.31 ± 0.13	100	1.83±0.27		
